Results taken from ChEMBL document CHEMBL1141858, “Lichen metabolites. 2. Antiproliferative and cytotoxic activity of gyrophoric, usnic, and diffractaic acid on human keratinocyte growth” (J Nat Prod, 1999).

How the values were obtained:
HaCaT [1] = test: Antiproliferative activity against human HaCaT cells; format: functional, cell-based
Procedure, shortened: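 HaCaT keratinocytes were seeded at 2.5 × 10^4 per well in DMEM and grown 24 h. Cells were trypsinized (0.5% trypsin, 0.2% EDTA, 20 min, 37 °C) and counted by phase contrast microscopy. Inhibition was taken relative to vehicle (n = 3). IC50 was interpolated from a log concentration-response using ≥4 concentrations.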

HaCaT [2] = test: Growth inhibition of human HaCaT cells assessed as lactate dehydrogenase release at 2 uM after 4 hrs by UV method; format: functional
Procedure, shortened: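 HaCaT cells were exposed to compound at 2 µM for 4 h at 37 °C. Extracellular LDH activity in the medium was measured by the UV method with pyruvate and NADH. Values were compared against vehicle controls (n = 3).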

| Structure (SMILES) | IC50 (HaCaT [1]) [µM] | Activity (HaCaT [2]) [mU/mL] |
| --- | --- | --- |
| CC(=O)C1=C(O)C=C2Oc3c(C(C)=O)c(O)c(C)c(O)c3[C@@]2(C)C1=O [(+)-USNIC ACID] | 2.1 | 168 |
| O=C1c2c(O)cccc2Cc2cccc(O)c21 [ANTHRALIN] | 0.7 | 294 |
| COC(=O)c1c(C)cc(OC(=O)c2c(C)cc(O)c(C=O)c2O)c(C)c1O [ATRANORIN] | > 5 |  |
| COC(=O)c1c(C)cc(O)c(C)c1O [ATRARIC ACID] | > 5 |  |
| COc1cc(C)c(C(=O)Oc2cc(C)c(C(=O)O)c(O)c2C)c(OC)c1C [DIFFRACTAIC ACID] | 2.6 | 136 |
| CCOC(=O)c1c(C)cc(O)c(C=O)c1O [ETHYL HEMATOMMATE] | > 5 |  |
| Cc1cc(OC(=O)c2c(C)cc(OC(=O)c3c(C)cc(O)cc3O)cc2O)cc(O)c1C(=O)O [GYROPHORIC ACID] | 1.7 | 138 |
| C=C1C(=O)O[C@@H](CCCCCCCCCCCCC)[C@@H]1C(=O)O [PROTOLICHESTERINIC ACID] | > 5 |  |
